Assay results from ChEMBL document CHEMBL4052661, “Structure Based Design of N-(3-((1H-Pyrazolo[3,4-b]pyridin-5-yl)ethynyl)benzenesulfonamides as Selective Leucine-Zipper and Sterile-α Motif Kinase (ZAK) Inhibitors” (J Med Chem, 2017).
Blank lines part the entries; values can stand above or below the compound they belong to.

Key:
[1] = target: T1, Mitogen-activated protein kinase kinase kinase 20 (Homo sapiens, UniProt Q9NYL2); assay: Inhibition of N-terminal GST-tagged recombinant human full-length ZAK expressed in baculovirus infected Sf9 insect cells using MBP as substrate after 30 mins by ADP-Glo assay
How it was run: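 ZAK activity by ADP-Glo luminescence with MBP as substrate, ATP and serially diluted compound. Reaction started by adding ATP and run 30 min at room temperature. ADP-Glo reagent was added to stop it (40 min), then detection reagent for 30 min before reading luminescence. Curves fitted; each experiment repeated at least 3 times.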
Target sequence in this assay (Q9NYL2 whole entry): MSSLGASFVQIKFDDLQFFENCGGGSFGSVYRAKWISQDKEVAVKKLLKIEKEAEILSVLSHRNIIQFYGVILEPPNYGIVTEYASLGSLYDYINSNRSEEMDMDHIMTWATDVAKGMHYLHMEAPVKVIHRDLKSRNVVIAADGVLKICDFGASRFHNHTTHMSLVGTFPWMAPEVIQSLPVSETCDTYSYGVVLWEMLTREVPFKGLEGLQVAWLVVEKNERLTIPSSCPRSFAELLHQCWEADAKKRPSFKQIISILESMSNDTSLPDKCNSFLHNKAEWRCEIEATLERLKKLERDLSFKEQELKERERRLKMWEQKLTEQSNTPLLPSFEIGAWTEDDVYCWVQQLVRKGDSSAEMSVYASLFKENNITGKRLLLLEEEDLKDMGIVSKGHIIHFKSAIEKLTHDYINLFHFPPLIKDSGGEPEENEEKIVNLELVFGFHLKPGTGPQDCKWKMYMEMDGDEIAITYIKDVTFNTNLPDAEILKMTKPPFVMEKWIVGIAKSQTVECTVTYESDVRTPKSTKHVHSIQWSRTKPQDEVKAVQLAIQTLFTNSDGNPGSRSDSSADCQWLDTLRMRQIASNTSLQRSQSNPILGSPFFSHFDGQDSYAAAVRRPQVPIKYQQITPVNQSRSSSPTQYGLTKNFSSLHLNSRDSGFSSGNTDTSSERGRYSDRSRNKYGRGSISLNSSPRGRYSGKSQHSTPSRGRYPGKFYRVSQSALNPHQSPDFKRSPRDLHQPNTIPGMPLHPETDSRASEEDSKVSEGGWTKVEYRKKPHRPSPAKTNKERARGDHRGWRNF

[2] = target: T2, Serine/threonine-protein kinase B-raf (Homo sapiens, UniProt P15056, V600E); assay: Inhibition of recombinant human B-RAF V600E mutant using Ser/Thr3 as substrate after 1 hr by FRET-based Z'-Lyte assay
T2 sequence (P15056 2-766 V600E limits assumed): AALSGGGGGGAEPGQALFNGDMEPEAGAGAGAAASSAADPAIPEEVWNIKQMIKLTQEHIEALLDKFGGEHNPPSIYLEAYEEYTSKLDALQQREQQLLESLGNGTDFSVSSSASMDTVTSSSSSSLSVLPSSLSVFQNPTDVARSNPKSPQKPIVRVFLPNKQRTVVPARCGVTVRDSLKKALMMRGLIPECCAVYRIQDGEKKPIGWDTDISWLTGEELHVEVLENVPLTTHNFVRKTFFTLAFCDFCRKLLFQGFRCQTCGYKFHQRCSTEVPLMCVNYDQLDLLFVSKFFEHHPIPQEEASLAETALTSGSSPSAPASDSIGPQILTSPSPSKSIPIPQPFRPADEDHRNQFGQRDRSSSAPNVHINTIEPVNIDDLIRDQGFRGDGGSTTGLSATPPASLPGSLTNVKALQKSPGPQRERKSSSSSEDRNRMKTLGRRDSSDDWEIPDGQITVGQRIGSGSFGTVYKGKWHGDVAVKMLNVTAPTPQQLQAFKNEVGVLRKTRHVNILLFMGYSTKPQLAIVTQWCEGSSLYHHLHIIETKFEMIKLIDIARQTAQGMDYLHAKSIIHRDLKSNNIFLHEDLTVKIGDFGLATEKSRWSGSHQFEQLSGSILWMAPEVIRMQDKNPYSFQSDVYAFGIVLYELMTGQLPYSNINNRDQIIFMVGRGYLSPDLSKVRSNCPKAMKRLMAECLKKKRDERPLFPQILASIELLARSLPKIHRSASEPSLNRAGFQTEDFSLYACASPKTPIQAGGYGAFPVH

[3] = target: Serine/threonine-protein kinase B-raf (Homo sapiens, UniProt P15056); assay: Inhibition of wild type GST-tagged recombinant human full-length B-RAF expressed in baculovirus expression system using Ser/Thr3 as substrate after 1 hr by FRET-based Z'-Lyte assay
Serine/threonine-protein kinase B-raf (Homo sapiens, UniProt P15056), sequence (P15056 whole entry): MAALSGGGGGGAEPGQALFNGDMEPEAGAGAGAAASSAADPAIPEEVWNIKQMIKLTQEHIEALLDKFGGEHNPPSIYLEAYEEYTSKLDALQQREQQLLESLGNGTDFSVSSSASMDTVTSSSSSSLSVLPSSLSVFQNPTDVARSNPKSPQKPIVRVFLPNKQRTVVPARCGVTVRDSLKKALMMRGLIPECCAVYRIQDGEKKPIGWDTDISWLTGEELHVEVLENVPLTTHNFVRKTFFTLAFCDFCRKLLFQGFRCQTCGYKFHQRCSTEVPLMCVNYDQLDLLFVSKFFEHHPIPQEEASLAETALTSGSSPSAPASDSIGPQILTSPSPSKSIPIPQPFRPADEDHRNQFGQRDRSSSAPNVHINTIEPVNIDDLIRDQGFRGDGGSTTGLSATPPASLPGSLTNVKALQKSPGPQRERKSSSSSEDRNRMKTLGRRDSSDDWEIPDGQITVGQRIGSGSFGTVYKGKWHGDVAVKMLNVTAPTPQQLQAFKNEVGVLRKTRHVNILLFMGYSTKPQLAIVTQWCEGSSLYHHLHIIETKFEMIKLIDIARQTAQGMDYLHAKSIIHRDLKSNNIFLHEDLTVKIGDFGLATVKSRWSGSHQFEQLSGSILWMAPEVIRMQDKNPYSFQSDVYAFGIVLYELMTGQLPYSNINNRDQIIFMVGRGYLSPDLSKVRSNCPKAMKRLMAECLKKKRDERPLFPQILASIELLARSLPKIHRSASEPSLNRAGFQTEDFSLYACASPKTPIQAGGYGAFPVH
How it was run: (§1)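 Z'-Lyte FRET assay with Ser/Thr3 peptide in kinase buffer; the final reaction held 0.002 ng B-Raf for wild type. Incubated 1 h at room temperature, then 1 h development to cleave nonphosphorylated peptide, then stop reagent. Means of 3 independent experiments.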

[4] = target: T3, Tyrosine-protein kinase FRK (Homo sapiens, UniProt P42685); assay: Inhibition of partial length human FRK expressed in Escherichia coli BL21 assessed as remaining activity at 1 uM after 1 hr by KINOMEscan method
T3 sequence (P42685 whole entry): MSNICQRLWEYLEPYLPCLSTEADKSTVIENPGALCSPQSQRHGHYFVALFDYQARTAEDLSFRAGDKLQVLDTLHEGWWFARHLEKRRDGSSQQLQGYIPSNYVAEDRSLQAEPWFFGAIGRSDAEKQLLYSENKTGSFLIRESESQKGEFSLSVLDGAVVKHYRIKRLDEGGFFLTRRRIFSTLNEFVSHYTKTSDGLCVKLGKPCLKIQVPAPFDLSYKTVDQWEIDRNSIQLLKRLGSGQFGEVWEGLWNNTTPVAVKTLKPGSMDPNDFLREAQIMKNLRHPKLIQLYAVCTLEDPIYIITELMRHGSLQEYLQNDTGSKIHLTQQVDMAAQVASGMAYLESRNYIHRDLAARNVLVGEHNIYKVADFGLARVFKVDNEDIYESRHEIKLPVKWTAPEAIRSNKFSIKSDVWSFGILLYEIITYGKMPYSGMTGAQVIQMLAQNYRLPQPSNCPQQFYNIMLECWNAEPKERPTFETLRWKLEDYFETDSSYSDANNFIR
How it was run: (§2)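 Active-site-dependent competition binding screen run by an outside provider across a 468-kinase panel (403 nonmutated, 65 mutated kinases).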

[5] = target: T4, Mast/stem cell growth factor receptor Kit (Homo sapiens, UniProt P10721); assay: Inhibition of partial length human KIT expressed in Escherichia coli BL21 assessed as remaining activity at 1 uM after 1 hr by KINOMEscan method; how it was run: as §2
T4 sequence (P10721 whole entry): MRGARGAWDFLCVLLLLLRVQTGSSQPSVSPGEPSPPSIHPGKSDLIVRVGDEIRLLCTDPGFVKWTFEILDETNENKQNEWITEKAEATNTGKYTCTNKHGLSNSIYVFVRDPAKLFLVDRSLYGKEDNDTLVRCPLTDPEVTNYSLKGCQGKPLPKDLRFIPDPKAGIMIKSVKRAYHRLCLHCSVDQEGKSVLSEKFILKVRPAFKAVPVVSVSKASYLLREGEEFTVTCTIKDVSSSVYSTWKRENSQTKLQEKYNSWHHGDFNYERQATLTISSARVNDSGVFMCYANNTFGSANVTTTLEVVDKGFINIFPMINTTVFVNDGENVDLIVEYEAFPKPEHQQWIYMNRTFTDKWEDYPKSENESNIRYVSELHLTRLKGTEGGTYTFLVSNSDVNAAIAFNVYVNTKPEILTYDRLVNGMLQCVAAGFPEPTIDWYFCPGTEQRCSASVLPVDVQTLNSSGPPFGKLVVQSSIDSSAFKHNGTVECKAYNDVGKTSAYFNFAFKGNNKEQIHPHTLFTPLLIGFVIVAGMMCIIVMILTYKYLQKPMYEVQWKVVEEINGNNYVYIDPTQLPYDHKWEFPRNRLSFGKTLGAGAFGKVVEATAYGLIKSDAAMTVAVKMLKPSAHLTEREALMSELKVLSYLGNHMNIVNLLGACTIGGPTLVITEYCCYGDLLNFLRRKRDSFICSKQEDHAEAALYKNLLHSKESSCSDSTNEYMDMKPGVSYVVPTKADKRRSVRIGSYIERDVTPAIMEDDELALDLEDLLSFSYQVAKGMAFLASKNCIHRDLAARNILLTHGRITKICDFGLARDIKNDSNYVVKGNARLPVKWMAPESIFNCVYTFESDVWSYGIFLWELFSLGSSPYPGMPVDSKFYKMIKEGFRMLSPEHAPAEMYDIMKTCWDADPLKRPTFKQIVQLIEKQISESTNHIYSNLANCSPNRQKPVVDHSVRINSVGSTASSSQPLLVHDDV

[6] = target: T5, Dual specificity mitogen-activated protein kinase kinase 5 (Homo sapiens) (UniProt Q13163); assay: Inhibition of partial length human MEK5 expressed in HEK293 cells assessed as remaining activity at 1 uM after 1 hr by KINOMEscan method; assay type: cell-based; how it was run: as §2
T5 sequence (whole entry): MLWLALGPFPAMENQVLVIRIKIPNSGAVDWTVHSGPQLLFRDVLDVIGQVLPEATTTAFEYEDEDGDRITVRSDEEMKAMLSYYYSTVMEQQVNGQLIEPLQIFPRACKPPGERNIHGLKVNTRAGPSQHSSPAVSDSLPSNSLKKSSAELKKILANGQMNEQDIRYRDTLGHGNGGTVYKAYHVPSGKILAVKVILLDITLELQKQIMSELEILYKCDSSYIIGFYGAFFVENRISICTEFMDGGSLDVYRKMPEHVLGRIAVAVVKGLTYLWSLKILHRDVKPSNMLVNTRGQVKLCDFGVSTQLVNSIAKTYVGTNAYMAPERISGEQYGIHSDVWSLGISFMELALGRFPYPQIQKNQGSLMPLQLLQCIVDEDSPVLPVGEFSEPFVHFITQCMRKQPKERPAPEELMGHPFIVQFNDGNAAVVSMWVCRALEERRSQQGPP

[7] = target: T4, Mast/stem cell growth factor receptor Kit; assay: Binding affinity to partial length human KIT expressed in Escherichia coli BL21 by active-site-dependent competition assay
How it was run: (§3)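 Active-site-dependent competition binding (KINOMEscan) run by an outside service across a panel of 468 kinases (403 nonmutated, 65 mutated); reported as binding constant Kd.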

[8] = target: T2, Serine/threonine-protein kinase B-raf; assay: Binding affinity to partial length human BRAF V600E mutant expressed in HEK293 cells by active-site-dependent competition assay; assay type: cell-based; how it was run: as §3
[9] = target: T6, Serine/threonine-protein kinase SIK1 (Homo sapiens, UniProt P57059); assay: Inhibition of partial length human SIK expressed in Escherichia coli BL21 assessed as remaining activity at 1 uM after 1 hr by KINOMEscan method; how it was run: as §2
[10] = target: T7, Dual specificity mitogen-activated protein kinase kinase 5 (Homo sapiens, UniProt Q13163); assay: Binding affinity to partial length human MEK5 expressed in HEK293 cells by active-site-dependent competition assay; assay type: cell-based; how it was run: as §3
T7 sequence (Q13163 whole entry): T5 sequence (whole entry)

[11] = Half life in Sprague-Dawley rat at 10 mg/kg, po by HPLC/MS analysis; assay type: ADME, organism-based; settings: in vivo
How it was run: (§4)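 Sprague-Dawley rats given a single oral dose of 10 mg/kg; plasma exposure (AUC), half-life and oral bioavailability derived.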

[12] = tested on: Rattus norvegicus; assay: Inhibition of myocardial hypertrophy in po dosed spontaneous hypertensive WKY rat model assessed as decrease in p38 phosphorylation administered for 4 continuous weeks by Western blot method; assay type: functional, organism-based
How it was run: (§5)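 Spontaneously hypertensive rats given oral 0, 10 or 20 mg/kg/day for 4 continuous weeks alongside normotensive Wistar-Kyoto controls; left ventricles harvested after sacrifice for Western blot analysis.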

[13] = target: T8, Tyrosine-protein kinase Srms (Homo sapiens, UniProt Q9H3Y6); assay: Inhibition of partial length human SRMS expressed in HEK293 cells assessed as remaining activity at 1 uM after 1 hr by KINOMEscan method; assay type: cell-based; how it was run: as §2
T8 sequence (Q9H3Y6 whole entry): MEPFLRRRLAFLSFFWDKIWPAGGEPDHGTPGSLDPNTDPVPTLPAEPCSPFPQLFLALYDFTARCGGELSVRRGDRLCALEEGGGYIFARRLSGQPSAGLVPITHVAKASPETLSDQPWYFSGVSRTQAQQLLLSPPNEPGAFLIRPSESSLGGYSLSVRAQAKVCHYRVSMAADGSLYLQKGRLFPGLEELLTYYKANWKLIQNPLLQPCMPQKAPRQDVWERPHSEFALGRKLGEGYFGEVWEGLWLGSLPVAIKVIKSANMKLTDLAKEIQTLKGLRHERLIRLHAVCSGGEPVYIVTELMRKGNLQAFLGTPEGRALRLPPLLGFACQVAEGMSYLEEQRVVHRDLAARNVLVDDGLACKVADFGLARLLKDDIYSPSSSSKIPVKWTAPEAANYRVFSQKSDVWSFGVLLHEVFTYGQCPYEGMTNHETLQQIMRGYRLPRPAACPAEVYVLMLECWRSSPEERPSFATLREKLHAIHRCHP

[14] = tested on: Rattus norvegicus; assay: Inhibition of myocardial hypertrophy in spontaneous hypertensive WKY rat model assessed as decrease in left ventricular mass at systole at 10 to 20 mg/kg, po administered for 4 continuous weeks relative to control; assay type: functional
How it was run: (§6)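 Spontaneously hypertensive rats randomized into 3 groups given oral 0, 10 or 20 mg/kg/day for 4 continuous weeks; normotensive Wistar-Kyoto rats as reference; n = 6 per group. After sacrifice, left ventricles were collected to measure mass at diastole and systole; heart sections stained with hematoxylin and eosin for cardiomyocyte arrangement.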

[15] = target: T6, Serine/threonine-protein kinase SIK1; assay: Binding affinity to partial length human SIK expressed in Escherichia coli BL21 by active-site-dependent competition assay; how it was run: as §3
[16] = target: Mast/stem cell growth factor receptor Kit (Homo sapiens, UniProt P10721, L576P); assay: Binding affinity to partial length human KIT L576P mutant expressed in Escherichia coli BL21 by active-site-dependent competition assay; how it was run: as §3
[17] = species on record: Rattus norvegicus; assay: Inhibition of ZAK in Ang-2-induced rat H9c2 cells assessed as downregulation of BNP levels by Western blot analysis
[18] = tested on: Mast/stem cell growth factor receptor Kit (Homo sapiens), P10721 [L576P]; assay: Inhibition of partial length human KIT L576P mutant expressed in Escherichia coli BL21 assessed as remaining activity at 1 uM after 1 hr by KINOMEscan method; how it was run: as §2
Mast/stem cell growth factor receptor Kit (Homo sapiens), P10721 [L576P], sequence (P10721 whole entry L576P): as the sequence (P10721 whole entry) above, with L576P counted along it

[19] = tested on: Serine/threonine-protein kinase B-raf (Homo sapiens), P15056 [V600E]; assay: Inhibition of partial length human BRAF V600E mutant expressed in HEK293 cells assessed as remaining activity at 1 uM after 1 hr by KINOMEscan method; assay type: cell-based; how it was run: as §2
Serine/threonine-protein kinase B-raf (Homo sapiens), P15056 [V600E], sequence (P15056 whole entry V600E): as the sequence (P15056 whole entry) above, with V600E counted along it

[20] = tested on: Rattus norvegicus; assay: Inhibition of myocardial hypertrophy in po dosed spontaneous hypertensive WKY rat model assessed as downregulation of BNP levels administered for 4 continuous weeks by Western blot method; assay type: functional, organism-based; how it was run: as §5
[21] = target: T2, Serine/threonine-protein kinase B-raf; assay: Inhibition of partial length human BRAF V600E mutant expressed in HEK293 cells using Ser/Thr3 as substrate after 1 hr by FRET-based Z'-Lyte assay
How it was run: as §1, with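 “reagent. Controls: phosphopeptide for 100% phosphorylation, buffer instead of ATP for 100% inhibition, DMSO vehicle for 0% inhibition.” for “reagent.”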

[22] = species on record: Rattus norvegicus; assay: Inhibition of ZAK in Ang-2-induced rat H9c2 cells assessed as decrease in p38 phosphorylation by Western blot analysis
[23] = target: T1, Mitogen-activated protein kinase kinase kinase 20; assay: Inhibition of partial length human ZAK expressed in Escherichia coli BL21 assessed as remaining activity at 1 uM after 1 hr by KINOMEscan method; how it was run: as §2
[24] = tested on: Rattus norvegicus; assay: Inhibition of myocardial hypertrophy in po dosed spontaneous hypertensive WKY rat model assessed as decrease in left ventricular mass at systole administered for 4 continuous weeks; assay type: functional, organism-based; how it was run: as §6
[25] = tested on: Rattus norvegicus; assay: Inhibition of myocardial hypertrophy in po dosed spontaneous hypertensive WKY rat model assessed as restoration of cardiomyocyte disarrangement to normal phenomena administered for 4 continuous weeks by Hematoxylin and eosin staining-based light microscopic method; assay type: functional, organism-based; how it was run: as §6
[26] = target: T1, Mitogen-activated protein kinase kinase kinase 20; assay: Binding affinity to partial length human ZAK expressed in Escherichia coli BL21 by active-site-dependent competition assay; how it was run: as §3
Target sequence in this assay (Q9NYL2 whole entry): as the sequence (Q9NYL2 whole entry) above

[27] = tested on: Rattus norvegicus; assay: Inhibition of myocardial hypertrophy in spontaneous hypertensive WKY rat model assessed as left ventricular mass at diastole at 20 mg/kg, po administered for 4 continuous weeks (reference value: 1.2 +/- 0.052 g); assay type: functional; how it was run: as §6
[28] = tested on: Rattus norvegicus; assay: AUC (0 to infinity) in Sprague-Dawley rat at 10 mg/kg, po by HPLC/MS analysis; assay type: ADME, organism-based; parameters: dose 10 mg/kg, time infinity, route oral; settings: in vivo; how it was run: as §4
[29] = Oral bioavailability in Sprague-Dawley rat at 10 mg/kg by HPLC/MS analysis; assay type: ADME, organism-based; settings: in vivo; how it was run: as §4
[30] = tested on: Mast/stem cell growth factor receptor Kit (Homo sapiens), P10721 [V559D]; assay: Inhibition of partial length human KIT V559D mutant expressed in Escherichia coli BL21 assessed as remaining activity at 1 uM after 1 hr by KINOMEscan method; how it was run: as §2
Mast/stem cell growth factor receptor Kit (Homo sapiens), P10721 [V559D], sequence (P10721 whole entry V559D): as the sequence (P10721 whole entry) above, with V559D counted along it

[31] = species on record: Rattus norvegicus; assay: Inhibition of ZAK in Ang-2-induced rat H9c2 cells assessed as decrease in JNK phosphorylation by Western blot analysis
[32] = target: T8, Tyrosine-protein kinase Srms; assay: Binding affinity to partial length human SRMS expressed in HEK293 cells by active-site-dependent competition assay; assay type: cell-based; how it was run: as §3
[33] = tested on: Rattus norvegicus; assay: Inhibition of myocardial hypertrophy in po dosed spontaneous hypertensive WKY rat model assessed as decrease in left ventricular mass at diastole administered for 4 continuous weeks; assay type: functional, organism-based; how it was run: as §6
[34] = Protein binding in mouse plasma at 1 uM after 4 hrs by equilibrium dialysis method; assay type: ADME, cell-free; settings: read-out: PPB (converted)
[35] = target: T9, Aurora kinase B (Homo sapiens, UniProt Q96GD4); assay: Inhibition of partial length human AURKB expressed in HEK293 cells assessed as remaining activity at 1 uM after 1 hr by KINOMEscan method; assay type: cell-based; how it was run: as §2
T9 sequence (Q96GD4 whole entry): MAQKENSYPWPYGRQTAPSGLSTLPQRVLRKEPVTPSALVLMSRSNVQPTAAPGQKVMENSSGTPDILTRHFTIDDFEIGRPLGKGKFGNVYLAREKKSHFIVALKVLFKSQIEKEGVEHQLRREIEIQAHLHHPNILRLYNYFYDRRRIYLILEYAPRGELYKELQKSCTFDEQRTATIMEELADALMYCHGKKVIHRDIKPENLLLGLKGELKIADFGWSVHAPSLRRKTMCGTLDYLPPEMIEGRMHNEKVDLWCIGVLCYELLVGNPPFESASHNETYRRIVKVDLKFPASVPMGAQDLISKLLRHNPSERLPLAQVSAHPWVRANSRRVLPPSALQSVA

[36] = target: Mast/stem cell growth factor receptor Kit (Homo sapiens, UniProt P10721, V559D); assay: Binding affinity to partial length human KIT V559D mutant expressed in Escherichia coli BL21 by active-site-dependent competition assay; how it was run: as §3
[37] = target: T3, Tyrosine-protein kinase FRK; assay: Binding affinity to partial length human FRK expressed in Escherichia coli BL21 by active-site-dependent competition assay; how it was run: as §3
[38] = tested on: Rattus norvegicus; assay: Inhibition of myocardial hypertrophy in po dosed spontaneous hypertensive WKY rat model assessed as decrease in JNK phosphorylation administered for 4 continuous weeks by Western blot method; assay type: functional, organism-based; how it was run: as §5
[39] = target: T9, Aurora kinase B; assay: Binding affinity to partial length human AURKB expressed in HEK293 cells by active-site-dependent competition assay; assay type: cell-based; how it was run: as §3

- IC50 [1]: 0.0192 µM
- IC50 [2]: 0.169 µM
- IC50 [3]: > 10 µM
Structure (SMILES): COc1n[nH]c2ncc(C#Cc3c(F)ccc(NS(=O)(=O)c4ccccc4)c3F)cc12

- IC50 [1]: 0.0427 µM
- IC50 [2]: > 2 µM
- IC50 [3]: > 10 µM
Structure (SMILES): CC(C)Oc1n[nH]c2ncc(C#Cc3c(F)ccc(NS(=O)(=O)c4cccc(Cl)c4)c3F)cc12

- Activity [4]: 1.9%
- IC50 [1]: 0.0033 µM
- Activity [5]: 6.2%
- Activity [6]: 0.9%
- Kd [7]: 0.46 µM
- Kd [8]: 0.05 µM
- Activity [9]: 1.5%
- Kd [10]: 0.088 µM
- half-life [11]: 34.6 h
- Activity [13]: 3.9%
- IC50 [2]: > 3 µM
- Kd [15]: 0.045 µM
- Kd [16]: 0.21 µM
- inhibition [17]: Dose-dependent effect
- Activity [18]: 5.5%
- Activity [19]: 9.9%
- IC50 [3]: > 1 µM
- IC50 [21]: > 10 µM
- inhibition [22]: Dose-dependent effect
- Activity [23]: 3%
- Kd [26]: 0.0027 µM
- AUC [28]: 253794 µg/L/h
- bioavailability [29]: 20%
- Activity [30]: 2.9%
- inhibition [31]: Dose-dependent effect
- Kd [32]: 0.064 µM
- fraction unbound at 4 h, 1 µM [34]: 0.002
- Activity [35]: 2.4%
- Kd [36]: 0.18 µM
- Kd [37]: 0.022 µM
- Kd [39]: 0.064 µM
Structure (SMILES): COc1n[nH]c2ncc(C#Cc3c(F)ccc(NS(=O)(=O)c4cccc(C#N)c4)c3F)cc12
- inhibition [12]: Dose-dependent effect
- inhibition (INH) [14]: 3 - 8%
- inhibition [20]: Dose-dependent effect
- inhibition [24]: Dose-dependent effect
- inhibition [25]: Dose-dependent effect
- Activity [27]: 0.95 g
- inhibition [33]: Dose-dependent effect
- inhibition [38]: Dose-dependent effect

- IC50 [1]: 0.0051 µM
- IC50 [2]: > 1 µM
- IC50 [3]: > 1 µM
Structure (SMILES): COc1n[nH]c2ncc(C#Cc3c(F)ccc(NS(=O)(=O)c4ccccc4Cl)c3F)cc12
